The source made the active and inactive calls.
What was measured:
Assay type in all cases: functional, organism-based
[1] = tested on: Mus musculus; test: Antinociceptive activity in Swiss mouse assessed as inhibition of carrageenan-induced thermal hyperalgesia at 1 mg/kg, ip administered 30 mins prior to carrageenan-challenge measured after 1 to 5 hrs by hot plate test; set-up: dose 1 mg/kg
How it was run: (§1)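 Doses of 1–10 mg/kg given ip 30 min before intraplantar carrageenan (300 μg/paw). Hot plate held at 55 °C; latency to jump or lick paws recorded at 1, 3 and 5 h, with a 30 s cutoff. Two baseline latencies taken at least 10 min apart. Six mice per group.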

[2] = tested on: Mus musculus; test: Antinociceptive activity in Swiss mouse assessed as inhibition of carrageenan-induced thermal hyperalgesia at 3 to 10 mg/kg, ip administered 30 mins prior to carrageenan-challenge measured after 1 to 5 hrs by hot plate test; how it was run: as §1
[3] = tested on: Mus musculus; test: Antinociceptive activity in Swiss mouse assessed as inhibition of carrageenan-induced mechanical hyperalgesia at 1 to 3 mg/kg, ip administered 30 mins prior to carrageenan-challenge measured after 5 hrs by electronic pressure-meter test
How it was run: (§2)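 Doses of 1–10 mg/kg given ip 30 min before intraplantar carrageenan (300 μg/paw). Electronic pressure-meter applied to mice on a wire grid floor; paw withdrawal with flinching was the end point, and each value is the average of three readings. Result reported as Δ withdrawal threshold (g) from baseline at 1, 3 and 5 h. Six mice per group; two-way ANOVA.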

[4] = tested on: Mus musculus; test: Antinociceptive activity in Swiss mouse assessed as inhibition of carrageenan-induced mechanical hyperalgesia at 10 mg/kg, ip administered 30 mins prior to carrageenan-challenge measured after 1 to 5 hrs by electronic pressure-meter test; set-up: dose 10 mg/kg; how it was run: as §2
[5] = tested on: Mus musculus; test: Antinociceptive activity in Swiss mouse assessed as inhibition of carrageenan-induced mechanical hyperalgesia at 1 to 3 mg/kg, ip administered 30 mins prior to carrageenan-challenge measured after 3 hrs by electronic pressure-meter test; how it was run: as §2
[6] = tested on: Mus musculus; test: Antinociceptive activity in ip dosed Swiss mouse assessed as inhibition of carrageenan-induced thermal hyperalgesia administered 30 mins prior to carrageenan-challenge measured after 1 to 5 hrs by hot plate test; how it was run: as §1
[7] = tested on: Mus musculus; test: Antinociceptive activity in ip dosed Swiss mouse assessed as inhibition of carrageenan-induced mechanical hyperalgesia administered 30 mins prior to carrageenan-challenge measured at 1 to 5 hrs by electronic pressure-meter test; how it was run: as §2
[8] = tested on: Mus musculus; test: Antinociceptive activity in Swiss mouse assessed as decrease in complete Freund's adjuvant-induced time spent for licking paw at 10 mg/kg, ip administered 30 mins prior to complete Freund's adjuvant-challenge measured after 30 mins; set-up: dose 10 mg/kg
How it was run: (§3)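 Dosed ip 30 min before intraplantar CFA (10 μL/paw). Flinches and licking time of the injected paw counted over 0–30 min and expressed as totals for 30 min. Six mice per group; representative of two experiments.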

[9] = tested on: Mus musculus; test: Antinociceptive activity in Swiss mouse assessed as decrease in capsaicin-induced time spent for licking paw at 10 mg/kg, ip administered 30 mins prior to capsaicin-challenge measured after 5 mins; set-up: dose 10 mg/kg
How it was run: (§4)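 Pretreatment ip 30 min before intraplantar capsaicin (1.6 μg/paw), given after an adaptation period. Mice observed individually for 5 min afterwards. Total flinches and time spent licking the injected paw were scored. Six mice per group; representative of two experiments; one-way ANOVA with Tukey's test.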

[10] = tested on: Mus musculus; test: Antinociceptive activity in Swiss mouse assessed as inhibition of capsaicin-induced paw flinching at 10 mg/kg, ip administered 30 mins prior to capsaicin-challenge measured after 5 mins; set-up: dose 10 mg/kg; how it was run: as §4
[11] = tested on: Mus musculus; test: Antinociceptive activity in Swiss mouse assessed as decrease in formalin-induced time spent for licking paw at 10 mg/kg, ip administered 30 mins prior to formalin-challenge measured after 30 mins; set-up: dose 10 mg/kg
How it was run: (§5)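 Given ip 30 min before intraplantar formalin (25 μL of 1.5% in saline). Paw flinches and licking time recorded from 0 to 30 min in 5-min bins, covering the first (0–5 min) and second (10–30 min) phases. Six mice per group; representative of two experiments.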

[12] = tested on: Mus musculus; test: Antinociceptive activity in Swiss mouse assessed as inhibition of formalin-induced paw flinching at 10 mg/kg, ip administered 30 mins prior to formalin-challenge measured after 30 mins; set-up: dose 10 mg/kg; how it was run: as §5
[13] = tested on: Mus musculus; test: Antinociceptive activity in Swiss mouse assessed as inhibition of phenyl-p-benzoquinone-induced writhing response at 10 mg/kg, ip administered 30 mins prior to phenyl-p-benzoquinone-challenge measured for 20 mins; set-up: dose 10 mg/kg
How it was run: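 Pretreatment ip 30 min before ip phenyl-p-benzoquinone (1890 μg/kg in 2% DMSO/saline). Cumulative writhing score counted over 20 min. Six mice per group; representative of two experiments.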

[14] = tested on: Mus musculus; test: Antinociceptive activity in Swiss mouse assessed as inhibition of acetic acid-induced writhing response at 0.3 mg/kg, ip administered 30 mins prior to acetic acid-challenge measured for 20 mins; set-up: dose 0.3 mg/kg
How it was run: (§6)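 Doses of 0.3–10 mg/kg given ip in saline 30 min before ip acetic acid (0.8% v/v in saline, 10 mL/kg). Cumulative abdominal writhing counted over 20 min and presented in 2-min intervals. Six mice per group; representative of two experiments.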

[15] = tested on: Mus musculus; test: Antinociceptive activity in Swiss mouse assessed as inhibition of acetic acid-induced writhing response at 10 mg/kg, ip administered 30 mins prior to acetic acid-challenge measured for 20 mins; set-up: dose 10 mg/kg; how it was run: as §6
[16] = tested on: Mus musculus; test: Antinociceptive activity in Swiss mouse assessed as inhibition of acetic acid-induced writhing response at 1 to 3 mg/kg, ip administered 30 mins prior to acetic acid-challenge measured for 20 mins; how it was run: as §6
[17] = tested on: Mus musculus; test: Antinociceptive activity in ip dosed Swiss mouse assessed as inhibition of acetic acid-induced writhing response administered 30 mins prior to acetic acid-challenge measured for 20 mins; how it was run: as §6
[18] = tested on: Mus musculus; test: Antinociceptive activity in Swiss mouse assessed as inhibition of complete Freund's adjuvant-induced paw flinching at 10 mg/kg, ip administered 30 mins prior to complete Freund's adjuvant-challenge measured after 30 mins; set-up: dose 10 mg/kg; how it was run: as §3

O=c1cc(-c2ccc(O)cc2)oc2c([C@@H]3O[C@H](CO)[C@@H](O)[C@H](O)[C@H]3O)c(O)cc(O)c12 [VITEXIN]
inhibition [1]: inactive
inhibition [2]: Active
inhibition [3]: Active
inhibition [4]: Active
inhibition [5]: Active
inhibition [6]: Dose-dependent effect
inhibition [7]: Dose-dependent effect
inhibition [8]: Active
inhibition [9]: Active
inhibition [10]: Active
inhibition [11]: Active
inhibition [12]: Active
inhibition [13]: Active
inhibition [14]: Active
inhibition [15]: Active
inhibition [16]: Active
inhibition [17]: Dose-dependent effect
inhibition [18]: Active

Reference: ChEMBL document CHEMBL2384933, “Vitexin inhibits inflammatory pain in mice by targeting TRPV1, oxidative stress, and cytokines” (J Nat Prod, 2013)
